Laboratory results from ChEMBL document CHEMBL1122463, “2,3-dihydro-3-(1-pyrryl)spiro[benzofuran-2,4'-piperidine]s and 2,3-dihydro-3-(1-pyrryl)spiro[benzofuran-2,3'-pyrrolidine]s: novel antihypertensive agents” (1983).
Values joined by “and” are separate entries in the source; they are usually repeats but may differ in a detail not shown here. Equal entries are not always repeated.

Experiments:
Canis familiaris [1] = assay: Hemodynamic effect in sinoaortic- deafferented hypertensive dog measured as mean arterial BP after 60 min of 5 mg/kg dose; type: functional, Canis lupus familiaris
Rattus norvegicus [2] = assay: (§1) Oral hypotensive activity in spontaneously hypertensive rats by using tail-cuff method measured as change in systolic BP at the dose of 10 mg/kg po.; type: functional, Blood
Procedure, shortened: (§2)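 SHR of the Okamoto-Aoki strain, dosed orally every day with compound suspended in distilled water with Tween 80. Systolic pressure was taken by tail-cuff plethysmography on day 1 (predose, 2 h), day 3 (predose, 2 h) and day 5 (predose, 2 and 4 h). Initial BP is the pretreatment systolic pressure, with 4–8 rats per dose in the dose-response screen.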

Rattus norvegicus [3] = assay: (§3) Oral hypotensive activity in spontaneously hypertensive rats by using tail-cuff method measured as change in systolic BP at the dose of 50 mg/kg po.; type: functional, Blood
Procedure, shortened: (§4)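 Okamoto-Aoki spontaneously hypertensive rats. Compound suspended in distilled water with Tween 80, given po daily, screening dose 50 mg/kg, dose-response at 50, 30, 10 or 3 mg/kg unless stated. Systolic BP by tail-cuff plethysmography on day 1 predose and 2 h, day 3 predose and 2 h, and day 5 predose, 2 and 4 h. Reported as peak decrease on day 3 (or day 5) at 2 h ± SEM. n = 4 in screen, 4–8 per dose.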

Rattus norvegicus [4] = assay: hypotensive activity in renal hypertensive rats by using tail-cuff method measured as post drug BP (day/h) after administration of 10 mg/kg dose po;(day/h=2/2); type: functional, Blood
Procedure, shortened: (§5)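 Renal hypertension (modified Grollman) was made in male Sprague-Dawley rats under pentobarbital sodium 50 mg/kg ip. The right kidney was removed, and silk sutures around both poles of the left kidney constricted the parenchyma. After 3 weeks of stabilization, rats with systolic BP >150 mmHg were used. Compounds were given orally. Systolic BP was measured by tail-cuff predose and at the stated day/h after dosing.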

Rattus norvegicus [5] = assay: (§6) Oral hypotensive activity in spontaneously hypertensive rats by using tail-cuff method measured as change in systolic BP at the dose of 25 mg/kg po.; type: functional, Blood; procedure, shortened: as §2
Canis familiaris [6] = assay: Hemodynamic effect in sinoaortic- deafferented hypertensive dog measured as heart rate after 5 min of 5 mg/kg dose; type: functional, Canis lupus familiaris
Rattus norvegicus [7] = assay: Hypotensive activity in renal hypertensive rats by using tail-cuff method measured as initial BP at the dose of 10 mg/kg po.; type: functional, Blood
Procedure, shortened: (§7)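 Renal hypertension made in male Sprague-Dawley rats (Grollman modification). Under pentobarbital (50 mg/kg ip), the right kidney was removed and silk sutures tied around both poles of the left kidney to constrict it. After 3 weeks, rats with systolic BP >150 mmHg were used. Compound given po daily to 4 rats. Systolic BP by tail-cuff plethysmography at the listed day/hour after dosing.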

Canis familiaris [8] = assay: Hemodynamic effect in sinoaortic- deafferented hypertensive dog measured as left ventricular pressure after 5 min of 5 mg/kg; type: functional, Canis lupus familiaris, Heart left ventricle
Canis familiaris [9] = assay: Hemodynamic effect in sinoaortic- deafferented hypertensive dog measured as left ventricular pressure after 0 min of 5 mg/kg; type: functional, Canis lupus familiaris, Heart left ventricle
Rattus norvegicus [10] = assay: (§8) Oral hypotensive activity in spontaneously hypertensive rats by using tail-cuff method measured as change in systolic BP at the dose of 5 mg/kg po.; type: functional, Blood; procedure, shortened: as §4
Canis familiaris [11] = assay: Effect of compound at a dose of 10 mg/kg iv, on standard cardiovascular in anesthetized normotensive dogs before administration of tyramine.; type: functional, Canis lupus familiaris, Heart
Procedure, shortened: (§9)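 Trachea intubated, artificially respired, bilateral vagotomy. Femoral artery cannulated for BP, femoral vein for drugs. BP and heart rate recorded continuously. Each iv challenge given twice predrug for matched responses and once after test drug. Doses: epinephrine and norepinephrine 0.5 to 1.0 μg/kg; isoproterenol and carbachol 0.25 μg/kg.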

Canis familiaris [12] = assay: Effect of compound at a dose of 10 mg/kg iv, on standard cardiovascular in anesthetized normotensive dogs after administration of epinephrine.; type: functional, Canis lupus familiaris, Heart; procedure, shortened: as §9
Rattus norvegicus [13] = assay: as §6; type: functional, Blood; procedure, shortened: as §4; remark: listed apart in the source
Canis familiaris [14] = assay: Effect of compound at a dose of 10 mg/kg iv, on standard cardiovascular in anesthetized normotensive dogs after administration of norepinephrine.; type: functional, Canis lupus familiaris, Heart; procedure, shortened: as §9
Canis familiaris [15] = assay: Mean arterial BP before administration at a dose of 10 mg/kg iv.; type: functional, Canis lupus familiaris
Canis familiaris [16] = assay: Effect of compound at a dose of 10 mg/kg iv, on standard cardiovascular in anesthetized normotensive dogs before administration of epinephrine.; type: functional, Canis lupus familiaris, Heart; procedure, shortened: as §9
Canis familiaris [17] = assay: Hemodynamic effect in sinoaortic- deafferented hypertensive dog measured as heart rate after 60 min of 5 mg/kg dose; type: functional, Canis lupus familiaris
Canis familiaris [18] = assay: Mean Heart rate before administration at a dose of 10 mg/kg iv.; type: functional, Canis lupus familiaris
Canis familiaris [19] = assay: Effect of compound at a dose of 10 mg/kg iv, on standard cardiovascular in anesthetized normotensive dogs before administration of isoproterenol.; type: functional, Canis lupus familiaris, Heart; procedure, shortened: as §9
Rattus norvegicus [20] = assay: as §1; type: functional, Blood; procedure, shortened: as §4; remark: listed apart in the source
Canis familiaris [21] = assay: Effect of compound at a dose of 10 mg/kg iv, on standard cardiovascular in anesthetized normotensive dogs before administration of carbachol; type: functional, Canis lupus familiaris, Heart; procedure, shortened: as §9
Rattus norvegicus [22] = assay: hypotensive activity in renal hypertensive rats by using tail-cuff method measured as post drug BP (day/h) after administration of 10 mg/kg dose po;(day/h=3/0); type: functional, Blood; procedure, shortened: as §5
Canis familiaris [23] = assay: Hemodynamic effect in sinoaortic- deafferented hypertensive dog measured as left ventricular pressure after 30 min of 5 mg/kg; type: functional, Canis lupus familiaris, Heart left ventricle
Canis familiaris [24] = assay: Effect of compound at a dose of 10 mg/kg iv, on standard cardiovascular in anesthetized normotensive dogs before administration of norepinephrine.; type: functional, Canis lupus familiaris, Heart; procedure, shortened: as §9
Canis familiaris [25] = assay: Hemodynamic effect in sinoaortic- deafferented hypertensive dog measured as mean arterial BP after 5 min of 5 mg/kg dose; type: functional, Canis lupus familiaris
Canis familiaris [26] = assay: Hemodynamic effect in sinoaortic- deafferented hypertensive dog measured as heart rate after 0 min of 5 mg/kg dose; type: functional, Canis lupus familiaris
Canis familiaris [27] = assay: Hemodynamic effect in sinoaortic- deafferented hypertensive dog measured as mean arterial BP after 30 min of 5 mg/kg dose; type: functional, Canis lupus familiaris
Canis familiaris [28] = assay: Effect of compound at a dose of 10 mg/kg iv, on standard cardiovascular in anesthetized normotensive dogs after administration of tyramine.; type: functional, Canis lupus familiaris, Heart; procedure, shortened: as §9
Canis familiaris [29] = assay: Hemodynamic effect in sinoaortic- deafferented hypertensive dog measured as heart rate after 30 min of 5 mg/kg dose; type: functional, Canis lupus familiaris
Rattus norvegicus [30] = assay: as §3; type: functional, Blood; remark: listed apart in the source
Procedure, shortened: (§10)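 Okamoto-Aoki strain spontaneously hypertensive rats. Compounds were suspended in distilled water with Tween 80 and given orally every day at 50, 30, 10 or 3 mg/kg. Systolic BP was measured by tail-cuff plethysmography on day 1 (predose and 2 h), day 3 (predose and 2 h) and day 5 (predose, 2 and 4 h). The screen used 4 rats; dose-response used 4–8 rats per dose.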

Rattus norvegicus [31] = assay: as §8; type: functional, Blood; procedure, shortened: as §10; remark: listed apart in the source
Rattus norvegicus [32] = assay: hypotensive activity in renal hypertensive rats by using tail-cuff method measured as post drug BP (day/h) after administration of 10 mg/kg dose po;(day/h=3/2); type: functional, Blood; procedure, shortened: as §5
Canis familiaris [33] = assay: Effect of compound at a dose of 10 mg/kg iv, on standard cardiovascular in anesthetized normotensive dogs after administration of carbachol; type: functional, Canis lupus familiaris, Heart; procedure, shortened: as §9
Canis familiaris [34] = assay: Hemodynamic effect in sinoaortic- deafferented hypertensive dog measured as mean arterial BP after 0 min of 5 mg/kg dose; type: functional, Canis lupus familiaris
Canis familiaris [35] = assay: Mean Heart rate after. administration at a dose of 10 mg/kg iv.; type: functional, Canis lupus familiaris
Canis familiaris [36] = assay: Hemodynamic effect in sinoaortic- deafferented hypertensive dog measured as left ventricular pressure after 60 min of 5 mg/kg; type: functional, Canis lupus familiaris, Heart left ventricle
Canis familiaris [37] = assay: Effect of compound at a dose of 10 mg/kg iv, on standard cardiovascular in anesthetized normotensive dogs after administration of isoproterenol.; type: functional, Canis lupus familiaris, Heart; procedure, shortened: as §9
Rattus norvegicus [38] = assay: Hypotensive activity in renal hypertensive rats by using tail-cuff method measured as post drug BP (day/h) after administration of 10 mg/kg dose po;(day/h=1/2); type: functional, Blood; procedure, shortened: as §7
Canis familiaris [39] = assay: Mean arterial BP after administration at a dose of 10 mg/kg iv.; type: functional, Canis lupus familiaris

For CN1CCC2(CC1)Oc1ccccc1C2n1cccc1 (centres undefined), which BP (Canis familiaris [1]) is on record?
The BP was 129 mmHg.

What about the BP (Rattus norvegicus [2]) of the same compound?
Its BP is 190 mmHg.

What about the Delta blood pressure (Rattus norvegicus [3]) of the same compound?
Its Delta blood pressure is 39 mmHg.

What about the BP (Rattus norvegicus [4]) of the same compound?
Its BP is 184 mmHg and 170 mmHg.

What about the BP (Rattus norvegicus [5]) of the same compound?
The BP was 196 mmHg.

What about the Rate (Canis familiaris [6]) of the same compound?
The Rate was 154 beats min-1.

And the BP (Rattus norvegicus [7])?
The BP was 206 mmHg.

What about the dP/dt (Canis familiaris [8]) of the same compound?
Its dP/dt is 26 1/Pmax s.

And the dP/dt (Canis familiaris [9])?
The dP/dt was 24.2 1/Pmax s.

And the Delta blood pressure (Rattus norvegicus [10])?
The Delta blood pressure was 30 mmHg.

And the BP (Canis familiaris [11])?
The BP was 52.5 mmHg.

What about the BP (Canis familiaris [12]) of the same compound?
Its BP is 67 mmHg.

And the Delta blood pressure (Rattus norvegicus [13])?
Its Delta blood pressure is 58 mmHg.

What about the BP (Canis familiaris [14]) of the same compound?
The BP was 58 mmHg.

What about the BP (Canis familiaris [15]) of the same compound?
The BP was 117 mmHg.

What about the BP (Canis familiaris [16]) of the same compound?
Its BP is 53.7 mmHg.

And the Rate (Canis familiaris [17])?
Its Rate is 160 beats min-1.

What about the Rate (Canis familiaris [18]) of the same compound?
The Rate was 147 beats min-1.

And the BP (Canis familiaris [19])?
Its BP is -38 mmHg.

What about the Delta blood pressure (Rattus norvegicus [20]) of the same compound?
The Delta blood pressure was 50 mmHg.

What about the BP (Canis familiaris [21]) of the same compound?
The BP was -49.2 mmHg.

What about the BP (Rattus norvegicus [22]) of the same compound?
Its BP is 183 mmHg.

What about the dP/dt (Canis familiaris [23]) of the same compound?
The dP/dt was 26.2 1/Pmax s.

And the BP (Canis familiaris [24])?
Its BP is 57 mmHg.

What about the BP (Canis familiaris [25]) of the same compound?
Its BP is 123 mmHg.

And the Rate (Canis familiaris [26])?
The Rate was 194 beats min-1.

What about the BP (Canis familiaris [27]) of the same compound?
Its BP is 129 mmHg.

What about the BP (Canis familiaris [28]) of the same compound?
Its BP is 48 mmHg.

And the Rate (Canis familiaris [29])?
Its Rate is 174 beats min-1.

And the BP (Rattus norvegicus [30])?
Its BP is 202 mmHg.

And the BP (Rattus norvegicus [31])?
The BP was 184 mmHg.

And the BP (Rattus norvegicus [32])?
Its BP is 97 mmHg.

What about the BP (Canis familiaris [33]) of the same compound?
Its BP is -29.7 mmHg.

And the BP (Canis familiaris [34])?
The BP was 175 mmHg.

And the Rate (Canis familiaris [35])?
Its Rate is 113 beats min-1.

And the dP/dt (Canis familiaris [36])?
The dP/dt was 23.4 1/Pmax s.

What about the BP (Canis familiaris [37]) of the same compound?
The BP was -30 mmHg.

And the BP (Rattus norvegicus [38])?
Its BP is 196 mmHg.

And the BP (Canis familiaris [39])?
The BP was 82.3 mmHg.
